Drawing on ChEMBL document CHEMBL1130092, “Discovery of potent nonpeptide vitronectin receptor (alpha v beta 3) antagonists” (J Med Chem, 1997), this text covers Ki for twelve compounds.

Molecules are shown by their SMILES. Bridge positions count the residues as written; N and C are the ends. Peptide text beside a SMILES is read from it. Some results are limits rather than exact numbers.

One assay concerns the target Integrin alpha-V/beta-3 (Homo sapiens, UniProt P05106+P06756). Nature of the assay: Affinity for vitronectin receptor, integrin alphaV-beta3. Type of assay: protein-complex assay. A digest of the protocol:
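Competitive radioligand binding to human αVβ3, displacing [3H]SK&F 107260; Ki values are means of two to three separate experiments.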

In assay [1] the target is Integrin alpha-IIb/beta-3 (Homo sapiens, UniProt P05106+P08514). Nature of the assay: Affinity for platelet fibrinogen receptor, integrin alpha IIb/beta3.
Integrin alpha-IIb/beta-3, sequence (P05106 27-788 limits assumed): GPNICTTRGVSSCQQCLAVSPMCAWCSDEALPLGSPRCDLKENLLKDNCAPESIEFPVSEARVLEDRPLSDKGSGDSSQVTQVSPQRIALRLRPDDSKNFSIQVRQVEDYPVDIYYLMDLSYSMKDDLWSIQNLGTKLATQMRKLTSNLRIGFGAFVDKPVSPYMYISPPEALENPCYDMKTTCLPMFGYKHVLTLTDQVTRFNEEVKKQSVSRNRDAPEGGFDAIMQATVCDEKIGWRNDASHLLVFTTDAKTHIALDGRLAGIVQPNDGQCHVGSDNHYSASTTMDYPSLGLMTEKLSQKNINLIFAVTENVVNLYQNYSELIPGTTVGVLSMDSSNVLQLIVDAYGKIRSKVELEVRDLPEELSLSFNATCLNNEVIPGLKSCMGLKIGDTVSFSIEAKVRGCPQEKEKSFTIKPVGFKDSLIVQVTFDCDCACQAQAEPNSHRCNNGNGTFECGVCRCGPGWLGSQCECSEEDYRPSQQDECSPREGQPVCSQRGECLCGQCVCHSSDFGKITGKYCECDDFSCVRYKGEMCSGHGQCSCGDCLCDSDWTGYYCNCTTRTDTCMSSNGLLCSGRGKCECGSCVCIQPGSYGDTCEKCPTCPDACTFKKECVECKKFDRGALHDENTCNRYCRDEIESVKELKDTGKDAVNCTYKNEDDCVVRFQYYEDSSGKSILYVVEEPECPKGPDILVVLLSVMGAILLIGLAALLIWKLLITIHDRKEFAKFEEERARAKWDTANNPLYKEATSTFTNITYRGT
Integrin alpha-IIb/beta-3, sequence (P08514 32-887 limits assumed): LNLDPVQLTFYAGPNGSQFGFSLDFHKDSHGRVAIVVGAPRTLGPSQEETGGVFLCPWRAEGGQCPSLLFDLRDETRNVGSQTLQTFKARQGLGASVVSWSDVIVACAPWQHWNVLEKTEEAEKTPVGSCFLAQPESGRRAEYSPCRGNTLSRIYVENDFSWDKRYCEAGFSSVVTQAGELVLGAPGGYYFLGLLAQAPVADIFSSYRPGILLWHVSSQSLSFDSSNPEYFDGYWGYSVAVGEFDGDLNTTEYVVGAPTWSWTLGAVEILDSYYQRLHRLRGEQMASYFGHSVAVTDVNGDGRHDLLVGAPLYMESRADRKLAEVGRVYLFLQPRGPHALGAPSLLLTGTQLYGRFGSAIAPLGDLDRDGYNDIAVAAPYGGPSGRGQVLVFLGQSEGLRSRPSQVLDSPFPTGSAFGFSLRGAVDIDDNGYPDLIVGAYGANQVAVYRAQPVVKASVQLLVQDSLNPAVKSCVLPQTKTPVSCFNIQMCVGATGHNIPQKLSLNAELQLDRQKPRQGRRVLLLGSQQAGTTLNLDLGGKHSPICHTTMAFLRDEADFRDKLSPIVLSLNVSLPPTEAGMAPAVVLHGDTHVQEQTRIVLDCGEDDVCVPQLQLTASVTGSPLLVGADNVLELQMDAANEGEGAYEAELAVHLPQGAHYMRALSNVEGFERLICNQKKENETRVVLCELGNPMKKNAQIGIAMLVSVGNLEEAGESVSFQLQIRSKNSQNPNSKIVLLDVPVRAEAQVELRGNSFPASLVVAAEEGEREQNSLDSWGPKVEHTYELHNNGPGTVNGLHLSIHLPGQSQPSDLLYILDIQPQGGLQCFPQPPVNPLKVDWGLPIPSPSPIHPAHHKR
Integrin alpha-IIb/beta-3, sequence (P08514 891-1039 limits assumed): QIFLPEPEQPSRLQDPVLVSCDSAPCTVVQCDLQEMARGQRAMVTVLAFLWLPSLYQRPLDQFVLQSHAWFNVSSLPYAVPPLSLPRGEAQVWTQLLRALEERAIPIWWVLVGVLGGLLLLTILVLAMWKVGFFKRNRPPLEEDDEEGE

Integrin alpha-V/beta-3, sequence (P05106 27-788 limits assumed): as the sequence (P05106 27-788 limits assumed) above
Integrin alpha-V/beta-3, sequence (P06756 31-889 limits assumed): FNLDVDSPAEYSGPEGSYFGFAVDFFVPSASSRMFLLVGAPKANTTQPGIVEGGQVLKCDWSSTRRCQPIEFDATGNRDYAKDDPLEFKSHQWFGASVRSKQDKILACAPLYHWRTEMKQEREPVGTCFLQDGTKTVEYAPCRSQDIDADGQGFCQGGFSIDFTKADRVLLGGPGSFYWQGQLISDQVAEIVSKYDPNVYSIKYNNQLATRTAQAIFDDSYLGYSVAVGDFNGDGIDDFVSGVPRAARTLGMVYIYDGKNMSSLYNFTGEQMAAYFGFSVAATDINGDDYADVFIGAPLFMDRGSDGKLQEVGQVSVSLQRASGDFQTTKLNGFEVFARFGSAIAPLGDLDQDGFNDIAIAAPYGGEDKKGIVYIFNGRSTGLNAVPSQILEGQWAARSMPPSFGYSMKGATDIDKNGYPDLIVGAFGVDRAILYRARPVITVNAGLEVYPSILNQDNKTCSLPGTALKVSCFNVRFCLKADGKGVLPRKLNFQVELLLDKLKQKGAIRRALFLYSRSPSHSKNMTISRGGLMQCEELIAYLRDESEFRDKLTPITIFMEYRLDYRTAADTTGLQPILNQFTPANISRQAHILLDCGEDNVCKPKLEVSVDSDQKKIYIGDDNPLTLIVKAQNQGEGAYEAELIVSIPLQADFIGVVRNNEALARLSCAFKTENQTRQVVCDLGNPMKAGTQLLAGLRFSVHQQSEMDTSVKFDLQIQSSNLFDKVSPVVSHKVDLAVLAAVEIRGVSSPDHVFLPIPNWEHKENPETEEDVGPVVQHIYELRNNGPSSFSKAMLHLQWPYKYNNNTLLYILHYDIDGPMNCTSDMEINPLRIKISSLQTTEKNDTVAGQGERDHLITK
Integrin alpha-V/beta-3, sequence (P06756 891-1048 limits assumed): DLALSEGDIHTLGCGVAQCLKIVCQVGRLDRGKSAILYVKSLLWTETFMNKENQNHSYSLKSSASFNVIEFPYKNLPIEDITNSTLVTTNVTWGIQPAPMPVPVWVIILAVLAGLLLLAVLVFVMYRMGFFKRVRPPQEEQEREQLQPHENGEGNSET

At Integrin alpha-V/beta-3, `N=C(N)c1ccc(NC(=O)c2ccc3c(c2)CN(CCc2ccccc2)C(=O)C(CC(=O)O)N3)cc1` (stereo not given) returned a Ki of 56 µM.

Consider `CC(=O)C[C@@H]1NC(=O)[C@@H](Cc2ccccc2)NC(=O)[C@H](C(C)C)NC(=O)[C@H](CCCN=C(N)N)NC(=O)CNC1=O`, for which the Ki turned out to be 0.01 µM on Integrin alpha-V/beta-3 and 42 µM in assay [1].

Regarding `N=C(N)c1cccc(NC(=O)c2ccc3c(c2)CN(CCc2ccccc2)C(=O)C(CC(=O)O)N3)c1` (stereo not given), the values for the Ki (at Integrin alpha-V/beta-3; in assay [1]) were 0.51 µM and 4.5 µM, respectively.

On Integrin alpha-V/beta-3, `CN(C(=O)c1ccccc1)[C@@H](CCCNC(=N)N)C(=O)NCC1=CC(CC(=O)O)C(=O)N(c2ccccc2)CC1` (stereo not given in full) had an inhibition constant Ki of 0.05 µM.

For `CN1Cc2cc(C(=O)NCc3nc4ccccc4[nH]3)ccc2N[C@@H](CC(=O)O)C1=O`, the inhibitory constant (Ki) on Integrin alpha-V/beta-3 was found to be 0.015 µM; in assay [1], 52 µM.

In the case of `CN1Cc2cc(C(=O)NCCc3nc4ccccc4[nH]3)ccc2NC(CC(=O)O)C1=O` (stereo not given), the Ki is 1.1 µM on Integrin alpha-V/beta-3 and more than 50 µM in assay [1].

With `CN1Cc2cc(C(=O)Nc3nc4ccccc4[nH]3)ccc2NC(CC(=O)O)C1=O` (stereo not given), the Ki was 1.15 µM on Integrin alpha-V/beta-3 and more than 50 µM in assay [1].

`CN1Cc2cc(C(=O)N3CCN(c4ccncc4)CC3)ccc2NC(CC(=O)O)C1=O` (stereo not given): the inhibition constant Ki at Integrin alpha-V/beta-3 is 1 µM; in assay [1] it was 0.008 µM.

`CN1Cc2cc(C(=O)N3CCN(c4ccccc4)CC3)ccc2NC(CC(=O)O)C1=O` (stereo not given) gave a Ki in assay [1] of more than 100 µM.

With `CN1Cc2cc(C(=O)NCc3nc4ccccc4[nH]3)ccc2NC(CC(=O)O)C1=O` (stereo not given), the inhibition constant (Ki) was 0.024 µM at Integrin alpha-V/beta-3 and 30 µM in assay [1].

As to `N/C1=N/CCC[C@H](N)C(=O)NCC(=O)N[C@@H](CC(=O)O)C(=O)N[C@@H](CO)C(=O)N[C@@H](Cc2ccccc2)C(=O)NCC(=O)N1` (H-RGDSFG; lactam 1-C), the Ki stood at 0.01 µM at Integrin alpha-V/beta-3 and 75 µM in assay [1].

As to `CN1C(=O)c2ccccc2SSc2ccccc2NC(=O)[C@H](CC(=O)O)NC(=O)CNC(=O)[C@@H]1CCCN=C(N)N` [SKF-107260], the Ki on Integrin alpha-V/beta-3 amounted to 0.0035 µM.

By Ki is commonly meant a measure of affinity in units of concentration, obtained from inhibition or displacement. A lower Ki goes with a stronger hold on the target.
